Measured values as given in ChEMBL document CHEMBL3352281, “Canthin-6-one displays antiproliferative activity and causes accumulation of cancer cells in the G2/M phase” (J Nat Prod, 2014).
Active and inactive are the calls of the source. No cut-off for these calls is given here.

Columns and labels:
[1] = Toxicity against human NHDF assessed as cell viability at 160 uM incubated for 3 days by MTT assay; type: cell-based; details: NHDF cells, read-out: Activity
How it was run: (§1)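 Normal human dermal fibroblasts kept 3 days in DMEM with 10% FCS at increasing concentrations up to 160 μM, DMSO-matched controls. MTT reduction read at 540 nm as percentage viability (mean ± SEM, n = 3), with microscopic morphology scoring.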

[2] = Toxicity against human NHDF assessed as reduction in cell viability incubated for 3 days by MTT assay; type: cell-based; details: NHDF cells; how it was run: as §1
PC-3 [3] = assay: Antiproliferative activity against human PC3 cells assessed as inhibition of cell growth at 40 uM after 4 days; type: functional, cell-based
How it was run: (§2)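 Cell counting: 40 000 cells/well seeded and grown at 37 °C, 5% CO2 in medium with 10% FCS, 2 mM glutamine and penicillin-streptomycin (Ham's F12 for PC-3, RPMI for Jurkat, DMEM for the others). Compound added from a 50-fold stock in 10% DMSO; controls 0.2% DMSO. Quadruplicate wells trypsinized (Jurkat not) and counted in a Malassez chamber; mean ± SEM, n = 4.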

HT-29 [4] = assay: Antiproliferative activity against human HT-29 cells assessed as inhibition of cell growth at 40 uM after 4 days; type: functional, cell-based; how it was run: as §2
Jurkat [5] = assay: Antiproliferative activity against human Jurkat cells assessed as inhibition of cell growth at 40 uM after 4 days; type: functional, cell-based; how it was run: as §2
C6 [6] = assay: Antiproliferative activity against rat C6 cells assessed as inhibition of cell growth at 40 uM after 4 days; type: functional, cell-based; how it was run: as §2
NIH3T3 [7] = assay: Antiproliferative activity against mouse NIH/3T3 cells assessed as inhibition of cell growth at 40 uM after 4 days; type: functional, cell-based; how it was run: as §2
HeLa [8] = assay: Antiproliferative activity against human HeLa cells assessed as inhibition of cell growth at 40 uM after 2 days; type: functional; details: 48 h, read-out: GI; how it was run: as §2
HeLa [9] = assay: Antiproliferative activity against human HeLa cells assessed as inhibition of cell growth at 10 uM after 4 days; type: functional; details: 96 h, read-out: GI; how it was run: as §2
[10] = Antiproliferative activity against human PC3 cells assessed as inhibition of cell growth at 10 to 60 uM after 4 days; type: functional, cell-based; details: PC-3, 96 h; how it was run: as §2
HT-29 [11] = assay: Antiproliferative activity against human HT-29 cells assessed as inhibition of cell growth at 10 to 60 uM after 4 days; type: functional, cell-based; details: HT-29, 96 h; how it was run: as §2
Jurkat [12] = assay: Antiproliferative activity against human Jurkat cells assessed as inhibition of cell growth at 10 to 60 uM after 4 days; type: functional, cell-based; details: 96 h; how it was run: as §2
HeLa [13] = assay: Antiproliferative activity against human HeLa cells assessed as inhibition of cell growth at 10 to 60 uM after 4 days; type: functional, cell-based; details: 96 h; how it was run: as §2
C6 [14] = assay: Antiproliferative activity against rat C6 cells assessed as inhibition of cell growth at 10 to 60 uM after 4 days; type: functional, cell-based; details: C6, 96 h; how it was run: as §2
[15] = Antiproliferative activity against mouse NIH/3T3 cells assessed as inhibition of cell growth at 10 to 60 uM after 4 days; type: functional, cell-based; details: NIH3T3, 96 h; how it was run: as §2
[16] = Antiproliferative activity against human PC3 cells assessed as induction of cell death at 40 to 60 uM after 4 days; type: functional, PC-3
How it was run: as §2, with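 “Cells seeded at” for “Cell counting:”, “per well” for “cells/well seeded”, “CO2” for “CO2 in medium”, “HT-29, HeLa, C6, NIH-3T3).” for “the others).”, “solution” for “stock”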

HT-29 [17] = assay: Antiproliferative activity against human HT-29 cells assessed as induction of cell death at 40 to 60 uM after 4 days; type: functional
How it was run: as §2, with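 “Cells seeded at” for “Cell counting:”, “per well” for “cells/well seeded”, “CO2” for “CO2 in medium”, “HT-29, HeLa, C6, NIH-3T3).” for “the others).”, “solution” for “stock”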

Jurkat [18] = assay: Antiproliferative activity against human Jurkat cells assessed as induction of cell death at 40 to 60 uM after 4 days; type: functional
How it was run: as §2, with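 “Cells seeded at” for “Cell counting:”, “per well” for “cells/well seeded”, “CO2” for “CO2 in medium”, “HT-29, HeLa, C6, NIH-3T3).” for “the others).”, “solution” for “stock”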

C6 [19] = assay: Antiproliferative activity against rat C6 cells assessed as induction of cell death at 40 to 60 uM after 4 days; type: functional
How it was run: as §2, with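 “Cells seeded at” for “Cell counting:”, “per well” for “cells/well seeded”, “CO2” for “CO2 in medium”, “HT-29, HeLa, C6, NIH-3T3).” for “the others).”, “solution” for “stock”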

[20] = Antiproliferative activity against mouse NIH/3T3 cells assessed as induction of cell death at 40 to 60 uM after 4 days; type: functional, NIH3T3
How it was run: as §2, with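 “Cells seeded at” for “Cell counting:”, “per well” for “cells/well seeded”, “CO2” for “CO2 in medium”, “HT-29, HeLa, C6, NIH-3T3).” for “the others).”, “solution” for “stock”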

PC-3 [21] = assay: Induction of apoptosis in human PC3 cells assessed as induction of procaspase-3 cleavage at 40 uM after 48 hrs by Western blot method; type: functional
How it was run: (§3)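 Western blot: 40 000 cells/well exposed 2−4 days to 40 μM (HeLa 10 and 30 μM) or 0.2% DMSO. Lysed in Laemmli buffer, run on 12.5% SDS-PAGE, moved to nitrocellulose. Probed overnight at 4 °C with rabbit anti-caspase-3 (1/1000), then Alexa-488 secondary. β-Actin loading control; fluorescence read on a laser scanner.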

PC-3 [22] = assay: Induction of apoptosis in human PC3 cells assessed as induction of procaspase-3 cleavage at 40 uM after 96 hrs by Western blot method; type: functional; how it was run: as §3
HT-29 [23] = assay: Induction of apoptosis in human HT-29 cells assessed as induction of procaspase-3 cleavage at 40 uM after 48 hrs by Western blot method; type: functional; how it was run: as §3
HeLa [24] = assay: Induction of apoptosis in human HeLa cells assessed as induction of procaspase-3 cleavage at 10 uM after 48 hrs by Western blot method; type: functional; how it was run: as §3
HeLa [25] = assay: Induction of apoptosis in human HeLa cells assessed as induction of procaspase-3 cleavage at 30 uM after 48 hrs by Western blot method; type: functional; how it was run: as §3
Jurkat [26] = assay: Induction of apoptosis in human Jurkat cells assessed as induction of procaspase-3 cleavage at 40 uM after 48 hrs by Western blot method; type: functional, cell-based; how it was run: as §3
C6 [27] = assay: Induction of apoptosis in rat C6 cells assessed as induction of procaspase-3 cleavage at 40 uM after 48 hrs by Western blot method; type: functional, cell-based; how it was run: as §3
NIH3T3 [28] = assay: Induction of apoptosis in mouse NIH/3T3 cells assessed as induction of procaspase-3 cleavage at 40 uM after 48 hrs by Western blot method; type: functional, cell-based; how it was run: as §3
PC-3 [29] = assay: Inhibition of DNA synthesis in human PC3 cells assessed as reduction in BrdU incorporation at 40 uM pre-incubated for 30 hrs by Southern blotting method; type: functional
How it was run: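 PC-3, 10^6 cells per flask, held 30 h at 40 μM or 0.2% DMSO, then 18 h BrdU labeling. Genomic DNA isolated by proteinase K/phenol-chloroform; 400 ng run on agarose, blotted to nitrocellulose, acid-denatured, probed with anti-BrdU and Alexa 647 secondary. Scanned signal normalized to ethidium bromide DNA fluorescence.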

PC-3 [30] = assay: Inhibition of DNA synthesis in human PC3 cells assessed as reduction in post-mitotic nuclei level at 40 uM pre-incubated for 30 hrs by immunofluorescence microscopy (reference value: 85%); type: functional; details: PC-3, read-out: INH
PC-3 [31] = assay: Induction of cell cycle arrest in human PC3 cells assessed as accumulation at G1 phase at 40 uM incubated for 48 hrs by propidium iodide staining based flow cytometry (reference value: 57.8 +/- 0.6%); type: functional
PC-3 [32] = assay: Induction of cell cycle arrest in human PC3 cells assessed as accumulation at S phase at 40 uM incubated for 48 hrs by propidium iodide staining based flow cytometry (reference value: 21.6 +/- 0.2%); type: functional
PC-3 [33] = assay: Induction of cell cycle arrest in human PC3 cells assessed as accumulation at G2/M phase at 40 uM incubated for 48 hrs by flow propidium iodide staining based flow cytometry (reference value: 20 +/- 0.6%); type: functional
PC-3 [34] = assay: Reduction in mitotic spindles formation in human PC3 cells at 40 uM incubated for 48 hrs by tubulin immunofluorescence assay; type: functional; details: PC-3, 48 h
How it was run: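 Mitotic spindles: PC-3 in chamber slides (10 000/well), 2 days with 40 μM or 0.2% DMSO. Ethanol/glycine fixation, anti-β-tubulin 1/200 for 2 h at 37 °C, then Alexa 488 secondary. Mitotic cells scored by fluorescence microscopy in random fields; at least 6000−10 000 cells counted per group.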

[35] = Toxicity against human NHDF assessed as cell viability up to 20 uM incubated for 3 days by MTT assay; type: cell-based; details: NHDF cells, read-out: Activity; how it was run: as §1
[36] = Toxicity against human NHDF assessed as cell viability at 40 uM incubated for 3 days by MTT assay; type: cell-based; details: NHDF cells, read-out: Activity; how it was run: as §1
[37] = Toxicity against human NHDF assessed as cell viability at 80 uM incubated for 3 days by MTT assay; type: cell-based; details: NHDF cells, read-out: Activity; how it was run: as §1

O=c1ccc2nccc3c4ccccc4n1c23 [CANTHIN-6-ONE]
viability at 72 h, 160 µM [1]: 33%
EC50 at 3 days [2]: 115 µM
growth inhibition (GI) (PC-3 [3]): Active
growth inhibition (GI) (HT-29 [4]): Active
growth inhibition (GI) (Jurkat [5]): Active
growth inhibition (GI) (C6 [6]): Active
growth inhibition (GI) (NIH3T3 [7]): Active
inhibition of growth at 40 µM (HeLa [8]): > 90%
inhibition of growth at 10 µM (HeLa [9]): 100%
EC50 [10]: 15 µM
EC50 (HT-29 [11]): 15 µM
EC50 (Jurkat [12]): 15 µM
EC50 (HeLa [13]): 5 µM
EC50 (C6 [14]): 15 µM
EC50 [15]: 15 µM
Activity [16]: <=30%
Activity (HT-29 [17]): <=30%
Activity (Jurkat [18]): <=30%
Activity (C6 [19]): <=30%
Activity [20]: <=30%
fold change (FC) (PC-3 [21]): 2
fold change (FC) (PC-3 [22]): 7
fold change (FC) (HT-29 [23]): 2
fold change (FC) (HeLa [24]): 1.5
fold change (FC) (HeLa [25]): 3.5
Activity (Jurkat [26]): inactive
Activity (C6 [27]): inactive
Activity (NIH3T3 [28]): inactive
inhibition at 40 µM (PC-3 [29]): 80%
inhibition at 40 µM (PC-3 [30]): 60%
Activity (PC-3 [31]): 38.1%
Activity (PC-3 [32]): 13.3%
Activity (PC-3 [33]): 47.8%
inhibition at 40 µM (PC-3 [34]): 80%
viability at 72 h [35]: 80%
viability at 72 h, 40 µM [36]: 80%
viability at 72 h, 80 µM [37]: 64%
